Only some compounds are listed: those with a hit (about 6.3% of all), similar ones and a draw of the others.
PostGolgi yeast = growth inhibition of a yeast mutant, post-Golgi transport screen; hit rate 0.9% among 98,000; post-Golgi transport phenotypic cell assay; inhibition, % at 10 µM;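 further: yeast cells grown in 1536-well plates; yeast grown about 18 h at 30C before absorbance read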
E coli WT exp = blocks growth of wild type E. coli BW25113; hit rate 0.15% among 98,000; AID 710; growth inhibition, % at 100 µM; OD600 absorbance;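 active means growth inhibition above about 50% at one test dose, limit read from the data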;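 further: growth measured after 20 h incubation at 37 °C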
tolC growth inh = growth inhibitors of E. coli BW25113 tolC mutant. OD615. growth inhibition, % at 10 µM (by protocol). hit rate 2.2% among 65,000. AID 573;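 active means growth inhibition at or above a cutoff equal to the mean over every tested compound plus 3 SD, cut at about 60% in these data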;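 further: growth measured after 20 h incubation at 37 °C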
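Signal: optical density read at 615 nm; Assay system: E. coli ΔtolC::kan strain BW25113; Times: 20 h incubation with compound, 37 °C; Dosing: 10 µM final, single dose.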
PostGolgi ctrl = growth of the yeast control strain, post-Golgi counter-screen. inhibition, % at 10 µM. hit rate 5% among 98,000. efflux-deficient yeast background strain, growth absorbance A615, 16 h
* hit, by the source's call; x = not tested or not shown. Unless noted, no stated cut-off is given here; in the data, active means inhibition above about 30%; inactive means the rest.

SMILES	PostGolgi yeast	E coli WT exp	tolC growth inh	PostGolgi ctrl
Cn1c(SC/C=C/c2ccccc2)nnc1-c1ccco1	4.4	5.0	-6.5	30.3*
CC(C)NC(=O)CSc1nnc(C2CC2)n1-c1ccccc1	-1.6	8.0	x	1.4
CNC(=O)CN(C)S(=O)(=O)c1ccc(F)cc1	-6.4	10.0	x	-6.7
CC1CCCC(NS(=O)(=O)c2ccc3c(c2)OCCO3)C1C (stereo unspecified)	-6.8	8.0	45.5	55.4*
O=C(CSc1nc2ccccc2s1)N1CCOCC1	-4.0	4.0	5.6	4.4
CCOC(=O)c1cnc(-n2nc(C)cc2C)nc1N(CC)CC	-0.5	-3.0	63.2*	17.8
CCOC(=O)c1c(C)sc2c1N(C(C)=O)c1cc(Cl)ccc1S2	2.1	-4.0	x	26.0
COc1ccc(C2C(C#N)=C(N)N(c3sc4c(c3C#N)CCCC4)C3=C2C(=O)CC(C)(C)C3)cc1 (stereo unspecified)	-8.8	-5.0	x	1.8
CS(=O)(=O)N1CCN(c2ccccc2F)CC1	7.1	6.0	-15.8	30.6*
O=[N+]([O-])/C=C/c1cn(Cc2ccc(F)cc2)c2ccccc12	35.6*	-3.0	x	79.5*
COC(=O)c1sccc1-c1ccc(/C=N/OC(=O)c2ccccc2)o1	4.0	-11.0	x	15.9
O=C(COC(=O)c1cnccn1)c1ccc2c(c1)CCCC2	3.3	4.0	-10.6	4.0
Cc1cc(NCCN2CCOCC2)n2nc(C)c(-c3ccc(Cl)cc3)c2n1	46.7*	-4.0	14.1	33.5*
O=C(Nc1cccnc1)c1ccc2snnc2c1	-3.3	-6.0	1.0	7.0
CCCN(CCC)S(=O)(=O)c1ccc(C(=O)Nc2nnc(-c3cc(OC)cc(OC)c3)o2)cc1	-3.7	-6.0	97.8*	0.6
Cc1cccc(C2Nc3ccccc3C(=O)N2c2ccccc2)n1 (stereo unspecified)	30.5*	2.0	-3.0	7.5
CC(C)(C)n1nc(-c2ccc(F)cc2)c2c(N)ncnc21	-16.4	-3.0	x	56.8*
Cc1cccc(Nc2nc(NCc3ccco3)nc(N3CCOCC3)n2)c1	2.6	-13.0	61.9*	0.7
COc1ccc(Nc2nc(N3CCCCC3)c3ccccc3n2)cc1	59.2*	1.0	x	86.2*
COC(C)(C)[C@]12CC(O)(c3ccccc3)ON1[C@H]1CCCCC1N2O (stereo partly specified)	1.2	7.0	-26.7	31.6*
O=C(Nc1ccc2oc(-c3ccccc3)nc2c1)c1ccncc1	0.2	-8.0	-5.2	5.2
Cc1nnc(SCc2ccc3c(c2)OCO3)s1	-3.6	8.0	x	2.9
O=C1CCC(/C=C/c2ccccc2)=NN1Cc1ccccc1Cl	-15.8	-6.0	x	39.4*
Cc1noc(C)c1COc1cccc(C(=O)Nc2ccc(OCc3ccccc3)cc2)c1	0.3	-8.0	x	1.2
c1ccc(OCCCCn2cnc3ccccc32)cc1	-0.3	23.0	27.6	9.1
SMILES	PostGolgi yeast	E coli WT exp	tolC growth inh	PostGolgi ctrl
Cc1oc2c(c1C(=O)NC(Cc1c[nH]c3ccccc13)C(=O)O)CCCC2 (stereo unspecified)	-7.7	0.0	17.9	-2.7
Cc1cc2nc(SCCOC(=O)Nc3ccc(Cl)cc3)nc(C)c2cc1C	0.8	-10.0	x	14.7
Cc1cc(C)cc(-n2ccnc2SCC(=O)Nc2ccc3c(c2)OCCO3)c1	-7.7	-12.0	77.2*	3.4
C1CCc2c(nc3nnnn3c2NC2CCCC2)C1	17.4	1.0	x	-3.1
Cc1cccc(Nc2nc(N)nc(CN3CCN(c4ccccc4)CC3)n2)c1	2.1	14.0	24.6	-9.8
Cc1ccccc1OCCCCn1cnc2ccccc21	5.2	12.0	x	36.5*
CCOc1ccc(NC(=O)CSc2nnc(CCNC(=O)c3ccc(OC)cc3)n2C)cc1	-0.9	0.0	x	12.4
Cc1ccc(C(=O)Nc2ccc(Cc3ccncc3)cc2)cc1[N+](=O)[O-]	87.2*	4.0	x	49.9*
CC(C)NC(=O)CSc1nnc(-c2ccncc2)n1-c1ccccc1	1.1	-4.0	x	13.6
O=C(Nc1nc(-c2ccccc2)cs1)C1CCCCN1S(=O)(=O)c1ccccc1 (stereo unspecified)	-7.2	-9.0	21.1	34.8*
Cn1cccc1CNC(=O)Nc1ccc(Cl)cc1	14.1	8.0	13.5	37.9*
CCCC(=O)c1ccc(N2CCN(C(=O)OCC)CC2)c(F)c1	-5.6	9.0	29.4	2.9
CC(C)(C)c1ccc(Cn2nnc3c(=O)[nH]c(C4CCN(C(=O)Cc5cccs5)CC4)nc32)cc1	-0.4	0.0	-3.2	-5.7
CCOC(=O)/C(=C\Nc1ccc(OC(F)(F)F)cc1)Sc1ncc(C(F)(F)F)cc1Cl	26.1	-15.0	x	5.6
CC(C)c1nnc(NC(=O)Cn2nc(-c3ccc4c(c3)OCCO4)ccc2=O)s1	-2.7	-1.0	-14.1	1.6
COC(=O)CN(c1ccc(F)cc1)S(=O)(=O)c1ccc2c(c1)OCCO2	3.1	-6.0	6.0	5.3
Clc1ccc(Cn2ncc3c(NCc4ccco4)ncnc32)c(Cl)c1	6.2	2.0	68.4*	39.3*
Cc1ccc(-c2nc3ccccc3[nH]2)cc1NC(=S)NC(=O)c1ccccc1Br	6.2	-5.0	x	37.2*
COc1cc(NC(=O)NCCN2CCN(c3ccc(Cl)cc3)CC2)ccc1C	15.1	3.0	-10.6	-0.1
CC(=O)N1CCN(c2ccccc2NC(=O)COc2ccc(Cl)cc2Cl)CC1	0.0	0.0	25.0	49.5*
CCN(CCCNC(=O)CCNC(=O)Cn1cnc2ccccc2c1=O)c1ccccc1	1.0	0.0	4.4	-0.5
CCC(=O)Nc1c(C#N)c2nc3ccccc3nc2n1C1CCCCC1	1.9	3.0	11.6	37.0*
Cc1ccc(-c2nc3cccnc3o2)cc1NC(=O)COc1ccc(C(C)(C)C)cc1	5.2	5.0	x	42.5*
NC(=O)C1=NOC(CNc2ncc(C(F)(F)F)cc2Cl)C1 (stereo unspecified)	7.8	8.0	x	8.2
CCOC(=O)c1c(NC(=O)CSc2nnc(CNc3ccc(F)cc3)o2)sc(C)c1C	-7.5	-14.0	12.8	38.3*
SMILES	PostGolgi yeast	E coli WT exp	tolC growth inh	PostGolgi ctrl
Cc1ccc(S(=O)(=O)c2c(COC(=O)c3ccc(Cl)cc3)c(-c3ccccc3)nn2C)cc1	-2.5	-10.0	x	2.1
O=C(CSc1nnc(-c2ccncc2)n1-c1ccccc1)N1CCN(c2ccc(Cl)cc2)CC1	-16.1	-16.0	x	4.8
CC(C)(C)n1nnnc1CN(Cc1cccnc1)Cc1ccccc1Cl	50.3*	7.0	x	19.9
CCCCC1C(C#N)=C(C)NC2=C1C(=O)CC(C)(C)C2 (stereo unspecified)	-1.0	1.0	x	8.0
O=C(NC1CCCCC1)C(c1ccc(F)cc1)N(Cc1ccco1)C(=O)Cn1nnc2ccccc21 (stereo unspecified)	-1.4	-14.0	-15.4	-5.4
Cc1ccc(Cl)cc1N1CCN(S(=O)(=O)c2ccc3c(c2)oc(=O)n3C)CC1	-2.7	-1.0	17.8	37.3*
COc1ccc(-n2c(-c3ccccc3)nc(=S)c3c2CCCC3)cc1	-0.5	2.0	x	64.3*
COc1cccc(NC(=O)c2cn(C)c(=O)c3cc(OC)c(OC)cc23)c1	-0.3	-3.0	21.2	4.0
Cc1cc(C)c(C)c(S(=O)(=O)N2C(=S)NC(=O)C2CC(C)C)c1C (stereo unspecified)	1.3	5.0	x	33.0*
CC(=O)N1CCN(c2ccc(NC(=O)COc3ccc(Cl)cc3Cl)cc2)CC1	6.8	-14.0	0.3	-4.7
Cc1nn2c(N3CCN(C4CCCC4)CC3)cc(C(C)(C)C)nc2c1-c1ccccc1	-6.7	2.0	x	11.8
O=C(c1coc2ccccc2c1=O)N1CCN(c2cccc(C(F)(F)F)c2)CC1	1.6	1.0	31.6	12.7
